Data taken from PubChem BioAssay AID2052 (NMMLSC, 2009).
The whole screen tested about 330,000 compounds, of which about 220 (0.067%) were called active.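 The calls were made as follows: active = response, share of CD8 T cells binding vesicles, and their 90th percentile fluorescence all below set limits (cut at about 80% in these data, passing the limit was not always enough); inactive = the rest, inconclusive results apart.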 The full list was thinned out, with actives kept by preference.

Test: modulators of CD8 T cell-vesicle binding, primary screen, mouse 2C CD8+ T cells, flow cytometry (AID 2052);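 as to double positive events: binding gate set so that unloaded-vesicle control wells show 10% double positive cells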;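 as to response (vesicle binding): values below 100% mean blocked vesicle binding to the CD8+ T cells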
Details: 2C CD8+ T cell-vesicle binding, at 7 µM, stronger effect = lower value; double positive events: measured here: CD8+ vesicle-bound cell fraction
Procedure, shortened: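 Benchmarks: naked versus QL9-loaded vesicles / Assay system: purified 2C TCR transgenic mouse naive CD8+ T cells / Technique: high-throughput flow cytometry with anti-B7-1 and anti-CD8 staining / Timing: Cell–vesicle co-incubation 1.5 h at 37 °C, staining 20 min on ice / Read-out: percent CD8+ FL2 mean versus row control / Probe or stimulus: QL9-loaded Drosophila micro-vesicles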

Compound	double positive events	response (vesicle binding)
COCCN1C2=C(COC(C)(C)C2)C(=S)NC1c1ccccc1 (centres undefined)	26.4%	676% (inactive)
CCOc1cc(C2C(C(=O)OC(C)C)=C(C)NC3=C2C(=O)CCC3)cc([N+](=O)[O-])c1O (centres undefined)	47.9%	162% (inactive)
O=C(CN1CCN(C2CCCCC2)CC1)Nc1ccccc1N1CCCCC1	6.3%	0% (active)
CC(Oc1ccc(Br)cc1)C(=O)NCC(c1ccco1)N1CCCCC1 (centres undefined)	51.4%	336% (inactive)
CN(c1ccccc1)S(=O)(=O)c1cccc(NC(=O)Cc2ccc(Cl)cc2)c1	40.2%	419% (inactive)
CC1(C)C[C@H]2C3=CCC4[C@@]5(C)CC[C@H](O)[C@](C)(CO)C5CC[C@@]4(C)[C@]3(C)C[C@@H](O)[C@@]2(CO)[C@@H](O)[C@@H]1O (some centres undefined)	14.8%	534% (inactive)
Cc1noc(C)c1CSc1nnc2ccc3ccccc3n12	43.2%	196% (inactive)
Cc1nn(Cc2ccc(C(=O)N3N=C(C(F)F)CC3(O)C(F)F)cc2)c(C)c1[N+](=O)[O-] (centres undefined)	36.3%	446% (inactive)
Cc1cc(C(=O)N2CCN(c3ccccn3)CC2)c(C)o1	21%	214% (inactive)
Cc1cc(C)n2nc(C(=O)OCC(=O)N(C)CC(=O)Nc3ccc(F)cc3)nc2n1	43%	342% (inactive)
Cn1nnc(NC(=S)NC(=O)c2ccccc2)n1	30.5%	556% (inactive)
Nn1c(SCC(=O)Nc2nccs2)nncc1=O	30.5%	224% (inactive)
CCN1CCN(C(=O)c2cc3cc4ccc(OC)cc4nc3s2)CC1	24.6%	601% (inactive)
Cc1c(NC(=S)Nc2ccccc2)c(=O)n(-c2ccccc2)n1C	28%	297% (inactive)
Cn1nc(C(F)(F)F)c2cc(NC(=O)OCC(C)(C)C)sc21	43.1%	197% (inactive)
Cc1nc2ccc(C(=O)N(C)CC3CCCN(CCc4ccc(Cl)cc4)C3)cc2[nH]1 (centres undefined)	20.7%	442% (inactive)
O=C(COc1ccccc1)Nc1ccc(N2CCN(C(=O)c3cccs3)CC2)cc1	4.1%	606% (inactive)
CCOC(=O)C(=CNNc1ccsc1C(=O)OC)C(=O)OCC	17.6%	541% (inactive)
O=C(O)c1[nH]c2ccccc2c1C(c1cccc(O)c1)c1c(C(=O)O)[nH]c2ccccc12	36.2%	361% (inactive)

Compound	double positive events	response (vesicle binding)
CCOc1ccc2[nH]c(=O)c(C(c3nnnn3CCOC)N3CCOCC3)cc2c1 (centres undefined)	11.4%	261% (inactive)
COc1ccccc1S(=O)(=O)NCc1ccc(C(=O)N(C)Cc2ccc(F)cc2)cc1	31.2%	557% (inactive)
CS(=O)(=O)c1ccc(C(=O)NNC(=O)c2cccs2)cc1	52.2%	322% (inactive)
Cc1ccc(-c2csc(NC(=O)C3=COCCO3)n2)cc1C	20.8%	138% (inactive)
O=C(NCc1cccnc1)c1ccccc1NC(=O)c1c(F)cccc1F	21.9%	104% (inactive)
COc1ccc(C(=O)COC(=O)c2nn(C)c(=O)c3ccccc23)c(OC)c1	13.7%	187% (inactive)
Cc1cccc(C(=O)NCc2nnc(SC(C)C(=O)Nc3nnc(C)s3)n2C)c1 (centres undefined)	13.6%	258% (inactive)
NC(=O)Nc1ccccc1C(=O)NCCc1ccccc1	0%	0% (active)
CC1C(c2ccccc2)=[N+]([O-])C2(CCCC2)N1O (centres undefined)	34.2%	259% (inactive)
O=C(NN1C(=O)C2C3C=CC(C3)C2C1=O)c1ccco1 (centres undefined)	43%	570% (inactive)
COC(=O)c1ccc(C2NC(=O)NC(C)=C2C(=O)N(C)C)cc1 (centres undefined)	31.3%	393% (inactive)
CCc1ccc(CNC(=O)C2CCN(c3nnc(C)c4c(C)n(-c5ccc(C)cc5)nc34)CC2)cc1	10.5%	623% (inactive)
CCCCCN(C(=O)NC(=O)Nc1cccc(C)c1C)S(C)(=O)=O	28.6%	413% (inactive)
Cc1oc2c(F)c(F)c(F)c(F)c2c1S(=O)(=O)Nc1cccc(C(F)(F)F)c1	13.2%	170% (inactive)
CC1CCc2sc(C(=O)NCC(c3ccco3)N3CCCCC3)cc2C1 (centres undefined)	29.9%	209% (inactive)
CC1CC(C)(C)n2c(O)c(N=NC(N)=S)c3cccc1c32 (centres undefined)	21.4%	405% (inactive)
C1=C(N2CCOCC2)/C(=C/c2nc3ccccc3[nH]2)CC1	33.6%	242% (inactive)
CC(C)OP(=O)(OC(C)C)C(Nc1ccccc1)c1cccc([N+](=O)[O-])c1 (centres undefined)	20.7%	684% (inactive)
